In ChEMBL document CHEMBL2062383, “Synthesis and antibacterial activity of 6-O-(heteroaryl-isoxazolyl)propynyl 2-fluoro ketolides” (2012):
≈ marks a conversion by molar mass, not a printed value. Calls of active or inactive are those of the source. No cut-off for these calls is given here.

Columns and labels:
[1] = test system: Streptococcus pneumoniae; experiment: Ratio of clarithromycin MIC to compound MIC for eryhtromycin-susceptible Streptococcus pneumoniae ATCC 49619; assay type: functional
[2] = test system: Streptococcus pyogenes; experiment: Antibacterial activity against erythromycin-resistant Streptococcus pyogenes 1104 expressing ermB ribosomal methylase by broth microdilution method; assay type: functional
Outline: (§1)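 MIC by broth microdilution, following Clinical and Laboratory Standards Institute guidelines for S. pneumoniae and S. pyogenes.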

[3] = test system: Haemophilus influenzae; experiment: Antibacterial activity against Haemophilus influenzae ATCC 43095 infected in po dosed ICR mouse assessed as decrease in bacterial count in lungs administered QD 1 day post-inoculation for 2 days measured after 1 day; assay type: functional, organism-based
Outline: (§2)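 Four-week-old male ICR mice were inoculated intratracheally with 5.2×10^6 CFU/mouse. Oral dosing began the day after inoculation, once daily for 2 days. Lung bacterial counts were taken the day after the last dose and are given as mean ± S.E. versus untreated control, with Steel's test.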

[4] = test system: Streptococcus pneumoniae; experiment: Antibacterial activity against erythromycin-resistant Streptococcus pneumoniae 1101 expressing ermB ribosomal methylase by broth microdilution method; assay type: functional; outline: as §1
[5] = test system: Haemophilus influenzae; experiment: Antibacterial activity against Haemophilus influenzae ATCC 43095 by broth microdilution method; assay type: functional
Outline: (§3)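 MIC by broth microdilution following CLSI guidelines for S. pneumoniae and H. influenzae.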

[6] = test system: Haemophilus influenzae; experiment: Antibacterial activity against Haemophilus influenzae ATCC 43095 infected in ICR mouse assessed as decrease in bacterial count in lungs at 50 mg/kg, po administered QD 1 day post-inoculation for 2 days measured after 1 day; assay type: functional, organism-based; set-up: dose 50 mg/kg; outline: as §2
[7] = test system: Streptococcus pneumoniae; experiment: Antibacterial activity against erythromycin-resistant Streptococcus pneumoniae 1101 expressing ermB ribosomal methylase infected in po dosed CBA/JN mouse assessed as decrease in bacterial count in lungs administered QD 1 day post-inoculation for 2 days measured after 1 day; assay type: functional, organism-based
Outline: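 Five-week-old male CBA/JN mice were inoculated intranasally with erm(B) S. pneumoniae 1101 at 5.5×10^4 CFU/mouse. Oral dosing once daily started the day after inoculation and continued for 2 days. Lung bacterial counts were taken the day after the last dose. Data are given as mean ± S.E., with Steel's test versus untreated control.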

[8] = test system: Streptococcus pneumoniae; experiment: Antibacterial activity against erythromycin-resistant Streptococcus pneumoniae 205 expressing ermB ribosomal methylase by broth microdilution method; assay type: functional; outline: as §1
[9] = test system: Haemophilus influenzae; experiment: Ratio of clarithromycin MIC to compound MIC for Haemophilus influenzae ATCC 43095; assay type: functional
[10] = test system: Streptococcus pneumoniae; experiment: Antibacterial activity against eryhtromycin-susceptible Streptococcus pneumoniae ATCC 49619 by broth microdilution method; assay type: functional; outline: as §1
[11] = test system: Streptococcus pneumoniae; experiment: Antibacterial activity against Streptococcus pneumoniae 210 expressing mefA efflux pump by broth microdilution method; assay type: functional; outline: as §3

SMILES	Ratio [1]	MIC [2]	Activity [3]	MIC [4]	MIC [5]	Activity [6]	Activity [7]	MIC [8]	Ratio [9]	MIC [10]	MIC [11]
CC[C@H]1OC(=O)[C@@](C)(F)C(=O)[C@H](C)[C@@H](O[C@@H]2O[C@H](C)C[C@H](N(C)C)[C@H]2O)[C@](C)(OCC#Cc2cc(-c3cccnn3)no2)C[C@@H](C)C(=O)[C@H](C)[C@H]2NC(=O)O[C@@]21C	4	1 µg/mL (≈ 1.25 µM)	Dose-dependent effect	0.016 µg/mL (≈ 0.02 µM)	2 µg/mL (≈ 2.5 µM)	Active	Dose-dependent effect	8 ng/mL (≈ 0.01 µM)	2	8 ng/mL (≈ 0.01 µM)	0.03 µg/mL (≈ 0.0375 µM)
CC[C@H]1OC(=O)[C@@](C)(F)C(=O)[C@H](C)[C@@H](O[C@@H]2O[C@H](C)C[C@H](N(C)C)[C@H]2O)[C@](C)(OCC#Cc2cc(-c3cnc(N)nc3)no2)C[C@@H](C)C(=O)[C@H](C)[C@H]2NC(=O)O[C@@]21C	4	0.06 µg/mL (≈ 0.0736 µM)	Dose-dependent effect	0.008 µg/mL (≈ 0.00982 µM)	2 µg/mL (≈ 2.45 µM)		Dose-dependent effect	8 ng/mL (≈ 0.00982 µM)	2	8 ng/mL (≈ 0.00982 µM)	0.03 µg/mL (≈ 0.0368 µM)
CC[C@H]1OC(=O)[C@@](C)(F)C(=O)[C@H](C)[C@@H](O[C@@H]2O[C@H](C)C[C@H](N(C)C)[C@H]2O)[C@](C)(OCC#Cc2cc(-c3ncccn3)no2)C[C@@H](C)C(=O)[C@H](C)[C@H]2NC(=O)O[C@@]21C	4	2 µg/mL (≈ 2.5 µM)	Dose-dependent effect	0.016 µg/mL (≈ 0.02 µM)	2 µg/mL (≈ 2.5 µM)		Dose-dependent effect	8 ng/mL (≈ 0.01 µM)	2	8 ng/mL (≈ 0.01 µM)	0.03 µg/mL (≈ 0.0375 µM)
CC[C@H]1OC(=O)[C@H](C)[C@@H](O[C@H]2C[C@@](C)(OC)[C@@H](O)[C@H](C)O2)[C@H](C)[C@@H](O[C@@H]2O[C@H](C)C[C@H](N(C)C)[C@H]2O)[C@](C)(O)C[C@@H](C)CN(C)[C@H](C)[C@@H](O)[C@]1(C)O [AZITHROMYCIN]		> 128 µg/mL			0.5 µg/mL (≈ 0.668 µM)			> 128000 ng/mL		60 ng/mL (≈ 0.0801 µM)	2 µg/mL (≈ 2.67 µM)
CC[C@H]1OC(=O)[C@H](C)[C@@H](O[C@H]2C[C@@](C)(OC)[C@@H](O)[C@H](C)O2)[C@H](C)[C@@H](O[C@@H]2O[C@H](C)C[C@H](N(C)C)[C@H]2O)[C@](C)(OC)C[C@@H](C)C(=O)[C@H](C)[C@@H](O)[C@]1(C)O [CLARITHROMYCIN]		> 128 µg/mL			4 µg/mL (≈ 5.35 µM)			> 128000 ng/mL		30 ng/mL (≈ 0.0401 µM)	2 µg/mL (≈ 2.67 µM)
